Reference: PMC6257985 (The FEBS journal, 2017)
Where no end group is shown, it is not given here. The star is where a group is joined. αGalNAc = CC(=O)N[C@@H]1[C@@H](O)[C@@H](O)[C@@H](CO)O[C@@H]1*

How the values were obtained:
[1] = molecular target: T1, recombinant Bauhinia forficata lectin (BfL) (Bauhinia forficata, UniProt P86993); assay: glyco-antigen microarray binding of BfL, apparent Kd; conditions: for RFUmax: carbohydrate array, maximum signal of the binding curve
T1 sequence (P86993 1-233): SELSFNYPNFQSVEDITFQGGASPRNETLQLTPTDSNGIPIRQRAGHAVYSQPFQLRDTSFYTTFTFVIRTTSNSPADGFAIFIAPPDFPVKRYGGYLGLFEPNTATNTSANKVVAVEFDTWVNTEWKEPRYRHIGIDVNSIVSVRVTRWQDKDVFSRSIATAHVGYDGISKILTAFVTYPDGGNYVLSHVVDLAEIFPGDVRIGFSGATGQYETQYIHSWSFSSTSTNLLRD
Method in brief: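 His6-tagged lectin expressed in E. coli, refolded from inclusion bodies, and gel-filtered in 50 mM Hepes pH 7.5, 150 mM NaCl. Glycans on BSA or HSA (neoglycoproteins), some at high and low density. Arrays blocked overnight at 4 °C in 3% BSA TBS. Lectin dilutions in 1% BSA TBS with 2 mM CaCl2 and 0.05% Tween-20, duplicate wells, 2 h at 37 °C. Detected with anti-His then DyLight549 anti-mouse IgG. Fluorescence averaged, log2-transformed, apparent Kd fitted from binding curves.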

[2] = molecular target: ovine submaxillary mucin (ovine); assay: peptide or protein array
[3] = molecular target: T2, Ac-S-Ser(core 5)-S-G-18; assay: peptide or protein array
T2 sequence (peptide, N-terminal acetyl; core 5 (GalNAcα1-3GalNAcα1-) on the second residue (Ser)): SSSG

[4] = molecular target: T3, Ac-S-Thr(F1α)-S-G - 18; assay: peptide or protein array
T3 sequence (peptide, N-terminal acetyl; F1α (Galβ1-4GlcNAcβ1-6GalNAcα1-) on the second residue (Thr)): STSG

[5] = molecular target: T4, Ac-A-Tn(Thr)-S-G - 05; assay: peptide or protein array
T4 sequence (peptide, N-terminal acetyl; Tn (GalNAc α-linked) on the second residue (Thr)): ATSG

[6] = molecular target: T5, Ac-S-Tn(Thr)-S-G - 04; assay: peptide or protein array
T5 sequence (peptide, N-terminal acetyl; Tn (GalNAc α-linked) on the second residue (Thr)): STSG

[7] = molecular target: T6, Ac-S-Tn(Ser)-S-G - 04; assay: peptide or protein array
T6 sequence (peptide, N-terminal acetyl; Tn (GalNAc α-linked) on the second residue (Ser)): SSSG

[8] = molecular target: T7, Ac-S-Tn(Ser)-S-G - 22; assay: peptide or protein array
T7 sequence (peptide, N-terminal acetyl; Tn (GalNAc α-linked) on the second residue (Ser)): SSSG

[9] = molecular target: all forms of the Tn antigen (Tn glycopeptides, 55 array components); assay: peptide or protein array
[10] = system: human cancer cell lines of the NCI-60 panel; assay: NCI-60 Human Tumor Cell Lines Screen, One Dose Assay; type: cell-based; conditions: 1.85 μM
Method in brief: (§1)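 Recombinant His-tagged test lectin, refolded from E. coli inclusion bodies, was gel-filtered into 50 mM Hepes pH 7.5, 150 mM NaCl before use. NCI DTP ran a one-dose screen at 1.85 μM following its published protocols. Read-out was SRB colorimetric total protein in non-lysed cells. Growth percent is relative to drug-free medium, averaged over two experiments.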

[11] = system: melanoma LOX IMVI cell line; assay: NCI-60 One Dose Assay; type: cell-based, human; conditions: 1.85 μM, SRB assay, 5% serum, average of two experiments
Method in brief: as §1

[12] = system: rabbit erythrocytes; conditions: natural BfL from seeds; cited from earlier work
[13] = system: normal and several types of cancer cells; conditions: natural BfL from seeds; cited from earlier work
[14] = system: MCF7 human breast cancer cell line; conditions: natural BfL from seeds; after 72 hours at 2.5 µM; cited from earlier work
[15] = system: human erythrocytes originating from all blood types; conditions: natural BfL from seeds; cited from earlier work
[16] = solubility of recombinant BfL; type: physicochemical
Method in brief: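 Recombinant His6-tagged lectin was expressed in bacteria, recovered from inclusion bodies and refolded at 5 °C. It was then dialysed overnight against 50 mM Tris-HCl pH 7.5, 0.2 M NaCl, 1 mM CaCl2, and concentrated to 8-10 mg/ml at room temperature for storage at −80 °C. The preceding purification and refolding steps were run at 5 °C.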

[17] = molecular target: T8, recombinant Bauhinia forficata lectin (BfL-His6) (Bauhinia forficata, UniProt P86993 1-233); assay: peptide or protein array
T8 sequence: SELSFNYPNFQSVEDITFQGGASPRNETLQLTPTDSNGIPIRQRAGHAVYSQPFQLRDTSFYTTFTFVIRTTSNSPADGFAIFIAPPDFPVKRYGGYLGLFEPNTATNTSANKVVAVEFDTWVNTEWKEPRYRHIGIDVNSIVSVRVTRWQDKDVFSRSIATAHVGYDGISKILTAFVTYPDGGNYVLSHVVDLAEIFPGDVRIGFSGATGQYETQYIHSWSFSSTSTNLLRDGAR

Molecule: -G-V-T-S-A-P-D-T-R-P-A-P-G-S- Tn(Thr)-A-P-P-A (GVTSAPDTRPAPGST(αGalNAc)APPA; also: conjugated to albumin carrier (BSA or HSA)) [Muc1-Tn15]
- RFUmax [1]: 17917 RFU

Molecule: Ac-S-Tn(Ser)-V-G-13: Tn glycopeptide on BSA or HSA, array component (Ac-SS(αGalNAc)VG; also: on BSA or HSA carrier)
- RFUmax [1]: 17255 RFU

Molecule: AzHex-P-D-Tn(Thr)-R-P-NH2-07: Tn glycopeptide on BSA or HSA, array component (AzHex-PDT(αGalNAc)RP-NH2; also: on BSA or HSA carrier)
- RFUmax [1]: 15559 RFU

Molecule: GalNAcα1-3(Fucα1-2)Gal [BG-A -19]
- RFUmax [1]: 15700 RFU

Molecule: GalNAcα1-3Gal [GalNAcα1-3Gal - 17]
- binding of BfL on glycan microarray (in words) [1]: strong binding
- RFUmax [1]: 17826 RFU

Molecule: GalNAcα1-3GalNAcα1-Ser (Ac-SSSG; not fully specified (residue 2); also: on BSA or HSA carrier) [Ac-S-Ser(core 5)-S-G-18]
- binding of BfL on glycan microarray (in words) [1]: good binder
- RFUmax [1]: 18580 RFU

Molecule: GalNAcα1-3GalNAcβ1-3Galα1-4Galβ [Forssman Tetra-BSA - 13]
- binding of BfL on glycan microarray (in words) [1]: strong binding
- RFUmax [1]: 18518 RFU

Molecule: GalNAcα1-6Galβ [GalNAcα1-6Galβ - 22]
- binding of BfL on glycan microarray (in words) [1]: strong binding
- RFUmax [1]: 19055 RFU

Molecule: GalNAcβ1-3Galα1-3Galβ [iGb4]
- binding of BfL on glycan microarray (in words) [1]: strong binding

Molecule: GalNAcβ1-3Galα1-4Galβ1-4GlcNAcβ [Gb4 - 09]
- binding of BfL on glycan microarray (in words) [1]: strong binding
- RFUmax [1]: 14003 RFU
- Kd ([1]; read-out: App Kd, apparent Kd, multivalent avidity on carbohydrate array): 680 pM

Molecule: GalNAcβ1-4Galβ [GA2di - 37]
- binding of BfL on glycan microarray (in words) [1]: strong binding
- RFUmax [1]: 17241 RFU

Molecule: GalNAcβ1-4GlcNAcβ [LDN-Sp - 14]
- binding of BfL on glycan microarray (in words) [1]: strong binding
- RFUmax [1]: 18291 RFU

Molecule: Galβ1-4GlcNAcβ1-6GalNAcα1-Thr (Ac-ST(Galβ1‑4GlcNAcβ1‑6GalNAcα1)SG; also: on BSA or HSA carrier) [Ac-S-Thr(F1α)-S-G - 18]
- RFUmax [1]: 17214 RFU

B1: recombinant Bauhinia forficata lectin (BfL-His6) (natural protein)
chain: SELSFNYPNFQSVEDITFQGGASPRNETLQLTPTDSNGIPIRQRAGHAVYSQPFQLRDTSFYTTFTFVIRTTSNSPADGFAIFIAPPDFPVKRYGGYLGLFEPNTATNTSANKVVAVEFDTWVNTEWKEPRYRHIGIDVNSIVSVRVTRWQDKDVFSRSIATAHVGYDGISKILTAFVTYPDGGNYVLSHVVDLAEIFPGDVRIGFSGATGQYETQYIHSWSFSSTSTNLLRDGAR
- Kd [2]: 10600 pM
- Kd [3]: 1020 pM
- Kd [4]: 2510 pM
- Kd [5]: 630 pM
- Kd [6]: 710 pM
- Kd [7]: 750 pM
- Kd [8]: 650 pM
- Kd [9]: 400 to 1200 pM

B2: BfL: recombinant Bauhinia forficata lectin expressed in E. coli and refolded, non-glycosylated, C-terminal His6 tag, dimeric (protein)
chain: SELSFNYPNFQSVEDITFQGGASPRNETLQLTPTDSNGIPIRQRAGHAVYSQPFQLRDTSFYTTFTFVIRTTSNSPADGFAIFIAPPDFPVKRYGGYLGLFEPNTATNTSANKVVAVEFDTWVNTEWKEPRYRHIGIDVNSIVSVRVTRWQDKDVFSRSIATAHVGYDGISKILTAFVTYPDGGNYVLSHVVDLAEIFPGDVRIGFSGATGQYETQYIHSWSFSSTSTNLLRDGAR
modifications: left off: His6, C-terminal, kept
- cytotoxic effects [10]: No cytotoxic effects
- growth inhibition, strong effect, five cell lines ([10]; observed for five cell lines of different cancers): > 50%
- cell lines not inhibited ([10]; share of the cell lines of the panel): About 50%
- growth inhibition [11]: over 95%
- concentration that agglutinates erythrocytes [12]: ≥ 1 µg/mL
- cytotoxicity (in words) [13]: non-cytotoxic
- inhibition of viability [14]: 35%
- concentration that agglutinates erythrocytes [15]: ≥ 1 µg/mL
- solubility (in words) ([16]; 5 °C, compared with room temperature): decreases
- solubility ([16]; room temperature): 8000 to 10000 µg/mL

Molecule: AzHex-PDT(αGalNAc)RP-NH2 [AzHex-P-D-Tn(Thr)-R-P-NH2-07]
- Kd [17]: 1250 pM

Molecule: Ac-APGST(αGalNAc)APPAG [Ac-A-P-G-S-Tn(Thr)-A-P-P-A-G-03]
- Kd [17]: 650 pM
